Reference: PMC2875079 (Journal of medicinal chemistry, 2010)
Each block holds one molecule with its values, some of them ahead of it.

Key:
SphKs = conditions: cited from earlier work
[1] = in water and DMSO; cited from earlier work
SphK1 = conditions: read-out: KM of SphK1 for sphingosine; cited from earlier work
SphK2 = conditions: read-out: KM of SphK2 for sphingosine; cited from earlier work
Human SphK1 = Human SphK1 (Homo sapiens, UniProt Q9NYA1); test: Sphingosine kinase assay, recombinant SphK1; assay type: biochemical; conditions: for Inhibition of SphK1: at concentrations up to 100 μM
mouse SphK2 = biological target: T1, mouse SphK2 (Mus musculus, UniProt Q9JIA7); test: Sphingosine kinase assay, recombinant SphK2; assay type: biochemical; conditions: for Inhibition of SphK2: at concentrations up to 100 μM
T1 sequence (Q9JIA7 1-617): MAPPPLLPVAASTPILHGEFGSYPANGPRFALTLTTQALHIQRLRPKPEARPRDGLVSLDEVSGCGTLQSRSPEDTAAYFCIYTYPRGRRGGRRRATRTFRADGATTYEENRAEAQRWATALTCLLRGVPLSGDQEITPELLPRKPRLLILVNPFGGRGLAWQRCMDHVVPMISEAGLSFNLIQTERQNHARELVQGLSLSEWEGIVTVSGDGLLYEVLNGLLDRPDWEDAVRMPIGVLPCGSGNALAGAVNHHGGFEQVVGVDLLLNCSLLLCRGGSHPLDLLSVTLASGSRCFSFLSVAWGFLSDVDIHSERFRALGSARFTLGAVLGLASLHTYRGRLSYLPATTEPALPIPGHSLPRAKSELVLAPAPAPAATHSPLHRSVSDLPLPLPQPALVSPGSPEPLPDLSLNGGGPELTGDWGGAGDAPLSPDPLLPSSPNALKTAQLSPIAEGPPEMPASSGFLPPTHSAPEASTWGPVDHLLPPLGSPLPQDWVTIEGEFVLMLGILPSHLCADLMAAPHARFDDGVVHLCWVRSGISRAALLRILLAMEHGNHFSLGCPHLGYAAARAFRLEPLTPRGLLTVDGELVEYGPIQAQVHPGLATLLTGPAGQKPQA

[2] = tested on: vascular smooth muscle cells; test: Intracellular S1P concentration by LC/MS in serum-stimulated smooth muscle cells; assay type: cell-based, rat; conditions: pre-treated 30 min, then 10% serum; Figure 3C
Outline: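 Rat aortic smooth muscle cells were pre-treated with test compound for 30 min, then given 10% FBS for 12 h. Cells were washed in PBS and scraped into ice-cold MeOH, then extracted with CHCl3/0.1 M HCl containing 50 pmol C17 S1P internal standard. The organic phase was acetylated (acetic anhydride/pyridine). Analysis used C8 LC with […] ESI-MS/MS (BisAcS1P 462/402), quantified against calibration curves. N=2 biological replicates; mean ± st dev.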

[3] = tested on: vascular smooth muscle cells; test: Smooth muscle cell proliferation, BrdU incorporation; assay type: cell-based, rat; conditions: pre-treated 30 min, 10% serum 24 hours, Figure 3D
Outline: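 Rat aortic vascular smooth muscle cells were pre-treated 30 min with a dose range of test compound, then stimulated with 10% FBS for 24 h. Proliferation was read as BrdU (10 μM) incorporation by immunoassay. N=6 biological replicates; mean ± st dev; P < 0.05 marked.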

[4] = tested on: vascular smooth muscle cells; test: Cytotoxicity on visual microscopic inspection; assay type: cell-based; conditions: 10% FBS + compound (10 μM), light microscopy; Figure 3E
Outline: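 Rat aortic vascular smooth muscle cells were imaged by light microscopy at 20× magnification. Conditions were untreated control, 10% FBS, and 10% FBS plus test compound at 10 μM. Cytotoxicity was judged by visual inspection.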

[5] = tested on: vascular smooth muscle cells; test: Cell viability / cytotoxic response, Promega MultiTox-Fluor Assay; assay type: cell-based; conditions: 0.001 μM – 100 μM, Figure 3F
Outline: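 Rat aortic vascular smooth muscle cells, cultured in vitro. Test compound applied at 0.001–100 μM, with 20 μM cyclosporine A as comparator. Cytotoxicity read with the MultiTox-Fluor fluorescence kit. N=3 biological replicates; mean ± st dev; P < 0.05 marked.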

[6] = biological target: diacylglycerol kinase type γ (Homo sapiens, UniProt P49619); test: Specificity test at recombinant diacylglycerol kinase type γ; assay type: biochemical; conditions: at concentrations up to 100 μM
Sequence of diacylglycerol kinase type γ (P49619 whole entry): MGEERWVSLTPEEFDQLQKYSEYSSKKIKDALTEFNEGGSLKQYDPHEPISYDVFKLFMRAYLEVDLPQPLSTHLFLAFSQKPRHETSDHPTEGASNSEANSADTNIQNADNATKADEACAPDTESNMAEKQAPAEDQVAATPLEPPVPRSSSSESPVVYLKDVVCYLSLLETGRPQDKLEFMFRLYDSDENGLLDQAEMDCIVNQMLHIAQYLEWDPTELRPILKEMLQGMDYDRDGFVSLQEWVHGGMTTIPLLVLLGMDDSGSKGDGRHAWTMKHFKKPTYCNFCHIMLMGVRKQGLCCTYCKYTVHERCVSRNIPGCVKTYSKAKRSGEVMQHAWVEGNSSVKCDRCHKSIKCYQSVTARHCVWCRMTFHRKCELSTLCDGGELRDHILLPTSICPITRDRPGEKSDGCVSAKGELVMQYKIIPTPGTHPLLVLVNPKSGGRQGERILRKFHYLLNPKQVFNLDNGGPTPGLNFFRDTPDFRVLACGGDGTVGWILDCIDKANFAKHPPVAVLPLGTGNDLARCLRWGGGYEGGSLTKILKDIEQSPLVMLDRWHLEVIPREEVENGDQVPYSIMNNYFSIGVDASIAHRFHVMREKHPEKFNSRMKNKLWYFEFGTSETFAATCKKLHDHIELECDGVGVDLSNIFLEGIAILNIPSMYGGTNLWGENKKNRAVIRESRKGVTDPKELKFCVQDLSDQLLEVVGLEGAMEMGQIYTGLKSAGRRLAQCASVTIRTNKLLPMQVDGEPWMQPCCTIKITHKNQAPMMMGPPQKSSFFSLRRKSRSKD

[7] = biological target: T2, diacylglycerol kinase type δ1 (Homo sapiens, UniProt Q16760); test: Specificity test at recombinant diacylglycerol kinase type δ1; assay type: biochemical; conditions: at concentrations up to 100 μM
T2 sequence (Q16760 1-1170 isoform Q16760-2): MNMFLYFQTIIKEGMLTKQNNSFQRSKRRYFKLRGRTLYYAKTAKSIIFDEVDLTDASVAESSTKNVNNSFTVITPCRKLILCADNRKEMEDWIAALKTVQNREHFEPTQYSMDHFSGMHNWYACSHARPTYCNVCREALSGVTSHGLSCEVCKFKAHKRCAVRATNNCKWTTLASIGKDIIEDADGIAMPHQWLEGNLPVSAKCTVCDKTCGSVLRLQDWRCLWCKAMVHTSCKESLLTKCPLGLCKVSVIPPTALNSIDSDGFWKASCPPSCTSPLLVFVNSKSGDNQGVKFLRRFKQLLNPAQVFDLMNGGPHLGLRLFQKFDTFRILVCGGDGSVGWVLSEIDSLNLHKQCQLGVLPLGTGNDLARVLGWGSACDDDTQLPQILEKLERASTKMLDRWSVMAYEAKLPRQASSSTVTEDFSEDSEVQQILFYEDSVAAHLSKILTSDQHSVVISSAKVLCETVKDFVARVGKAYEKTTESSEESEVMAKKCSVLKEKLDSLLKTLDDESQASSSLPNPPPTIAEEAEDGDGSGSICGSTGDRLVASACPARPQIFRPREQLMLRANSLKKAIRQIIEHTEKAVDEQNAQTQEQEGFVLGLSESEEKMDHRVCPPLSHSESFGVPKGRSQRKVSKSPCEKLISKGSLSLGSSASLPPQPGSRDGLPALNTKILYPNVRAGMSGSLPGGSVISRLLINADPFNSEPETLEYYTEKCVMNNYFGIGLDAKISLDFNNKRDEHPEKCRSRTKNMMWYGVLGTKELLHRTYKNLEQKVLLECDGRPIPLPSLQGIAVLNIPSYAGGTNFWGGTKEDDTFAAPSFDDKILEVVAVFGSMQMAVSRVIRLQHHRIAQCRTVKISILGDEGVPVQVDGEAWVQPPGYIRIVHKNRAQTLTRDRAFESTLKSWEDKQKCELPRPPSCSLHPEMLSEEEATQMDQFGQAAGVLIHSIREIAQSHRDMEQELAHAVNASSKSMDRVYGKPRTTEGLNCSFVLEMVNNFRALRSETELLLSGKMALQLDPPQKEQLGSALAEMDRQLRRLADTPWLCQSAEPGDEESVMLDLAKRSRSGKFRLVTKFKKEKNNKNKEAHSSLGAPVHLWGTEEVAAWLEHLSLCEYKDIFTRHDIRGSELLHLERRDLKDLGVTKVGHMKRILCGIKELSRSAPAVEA

[8] = biological target: diacylglycerol kinase type ζ (Homo sapiens, UniProt Q13574); test: Specificity test at recombinant diacylglycerol kinase type ζ; assay type: biochemical; conditions: at concentrations up to 100 μM
Sequence of diacylglycerol kinase type ζ (Q13574 whole entry): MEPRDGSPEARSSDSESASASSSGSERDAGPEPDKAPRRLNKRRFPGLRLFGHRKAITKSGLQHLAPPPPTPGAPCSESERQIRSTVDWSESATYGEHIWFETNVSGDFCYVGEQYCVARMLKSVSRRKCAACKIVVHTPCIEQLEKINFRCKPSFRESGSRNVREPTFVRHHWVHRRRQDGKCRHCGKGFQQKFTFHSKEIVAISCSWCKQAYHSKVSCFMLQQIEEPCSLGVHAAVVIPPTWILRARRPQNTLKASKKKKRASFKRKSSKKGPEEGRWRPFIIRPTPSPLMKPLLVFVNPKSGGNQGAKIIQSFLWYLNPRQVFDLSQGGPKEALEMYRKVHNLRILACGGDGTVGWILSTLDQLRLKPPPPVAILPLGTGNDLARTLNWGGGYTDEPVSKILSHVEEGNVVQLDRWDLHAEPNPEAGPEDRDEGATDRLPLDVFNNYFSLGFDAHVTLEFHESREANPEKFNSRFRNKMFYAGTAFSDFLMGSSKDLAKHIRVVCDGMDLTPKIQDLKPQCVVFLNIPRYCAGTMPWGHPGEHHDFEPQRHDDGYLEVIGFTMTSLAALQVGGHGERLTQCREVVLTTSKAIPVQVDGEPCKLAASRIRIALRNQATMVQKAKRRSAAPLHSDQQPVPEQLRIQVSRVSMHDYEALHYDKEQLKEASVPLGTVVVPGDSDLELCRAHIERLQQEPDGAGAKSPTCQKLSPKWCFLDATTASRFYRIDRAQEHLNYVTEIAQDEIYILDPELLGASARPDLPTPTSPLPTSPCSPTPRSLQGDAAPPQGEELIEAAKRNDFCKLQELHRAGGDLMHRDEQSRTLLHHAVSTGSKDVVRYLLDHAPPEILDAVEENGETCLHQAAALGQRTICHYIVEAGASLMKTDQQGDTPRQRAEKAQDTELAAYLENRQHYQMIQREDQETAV

PKCα = PKCα (Homo sapiens, UniProt P17252); test: Specificity test at PKCα; assay type: biochemical; conditions: at concentrations up to 10 μM
[9] = substrate: CCCCCCCCCCCCC/C=C/[C@@H](O)[C@@H](N)CO; test: Sphingosine kinase assay, recombinant SphK2; assay type: biochemical, mouse; conditions: other: substrate D-erythro-sphingosine, absence of inhibitor
[10] = substrate: CCCCCCCCCCCCC/C=C/[C@@H](O)[C@@H](N)CO; test: Sphingosine kinase assay, recombinant SphK1; assay type: biochemical, human; conditions: other: substrate D-erythro-sphingosine, absence of inhibitor

Molecule: CCCCCCCCCCCCC/C=C/[C@@H](O)[C@H](N)CO [D-(+)-threo-sphingosine]
Inhibition of the SphKs (SphKs): weak inhibitor

Molecule: Cn1cc(NC(=O)c2cc(NC(=O)c3cc(NC=O)cn3C)cn2C)cc1C(=O)NCCC(=N)N [Distamycin A]
pKa [1]: 11.6

Molecule: CCCCCCCCCCCCC/C=C/[C@@H](O)[C@@H](N)CO [Sphingosine, D-erythro-sphingosine]
Km (SphK1): ~10 µM | Km (SphK2): ~5 µM

Molecule: CCCCCCCCc1ccc(C(=O)N[C@@H](C)C(=N)N)cc1.Cl [compound 9, (S)-N-(1-amino-1-iminopropan-2-yl)-4-octylbenzamide hydrochloride]
Ki (Human SphK1): 55 µM | Ki (mouse SphK2): 20 µM | Serum-induced changes in S1P intracellular concentration [2]: blocked | Blocked serum-induced smooth muscle cell proliferation [3]: blocked | Cytotoxicity on visual microscopic inspection [4]: not cytotoxic | Cytotoxicity/death in cell viability assay [5]: did not induce cytotoxicity/death

Inhibition of SphK1 (Human SphK1): no inhibition | Inhibition of SphK2 (mouse SphK2): no inhibition
Molecule: CCCCCCCCc1ccc(C(=O)N[C@@H](C)C(=O)O)cc1 [compound 12, (S)-2-(4-octylbenzamido)propanoic acid]

Inhibition of SphK1 (Human SphK1): no inhibition | Inhibition of SphK2 (mouse SphK2): no inhibition
Molecule: CCCCCCCCc1ccc(C(=O)N[C@@H](C)C(N)=O)cc1 [compound 13, (S)-N-(1-amino-1-oxopropan-2-yl)-4-octylbenzamide]

Inhibition of diacylglycerol kinase type γ [6]: no inhibition | Inhibition of diacylglycerol kinase type δ1 [7]: no inhibition | Inhibition of diacylglycerol kinase type ζ [8]: no inhibition | Inhibition of PKCα (PKCα): no inhibition
Molecule: CCCCCCCCCCCCc1ccc(C(=O)NC2(C(=N)N)CC2)cc1.Cl [compound 23, N-(1-carbamimidoylcyclopropyl)-4-dodecylbenzamide hydrochloride]

Ki (mouse SphK2): 6 µM | Inhibition of diacylglycerol kinase type γ [6]: no inhibition | Inhibition of diacylglycerol kinase type δ1 [7]: no inhibition | Inhibition of diacylglycerol kinase type ζ [8]: no inhibition | Inhibition of PKCα (PKCα): no inhibition
Molecule: CCCCCCCCCCCCc1ccc(NC(=O)C2(C(=N)N)CC2)cc1.Cl [compound 28, 1-carbamimidoyl-N-(4-dodecylphenyl)cyclopropanecarboxamide hydrochloride]

B1: mouse SphK2 (Mus musculus) (protein)
chain: T1 sequence (Q9JIA7 1-617)
Km [9]: 5 µM

B2: Human SphK1 (Homo sapiens) (protein)
chain: MDPAGGPRGVLPRPCRVLVLLNPRGGKGKALQLFRSHVQPLLAEAEISFTLMLTERRNHARELVRSEELGRWDALVVMSGDGLMHEVVNGLMERPDWETAIQKPLCSLPAGSGNALAASLNHYAGYEQVTNEDLLTNCTLLLCRRLLSPMNLLSLHTASGLRLFSVLSLAWGFIADVDLESEKYRRLGEMRFTLGTFLRLAALRTYRGRLAYLPVGRVGSKTPASPVVVQQGPVDAHLVPLEEPVPSHWTVVPDEDFVLVLALLHSHLGSEMFAAPMGRCAAGVMHLFYVRAGVSRAMLLRLFLAMEKGRHMEYECPYLVYVPVVAFRLEPKDGKGVFAVDGELMVSEAVQGQVHPNYFWMVSGCVEPPPSWKPQQMPPPEEPL
Km [10]: 10 µM
